The target in experiment [1] is T1, DNA (cytosine-5)-methyltransferase 3A (Homo sapiens, UniProt Q9Y6K1). Description: Inhibition of N-terminal His6-tagged DNMT3A (623 to 908 residues) (unknown origin) expressed in Escherichia coli BL21 (DE3) coexpressing DNMT3L (160 to 386 C-terminal residues) (unknown origin) assessed as reduction in oligonucleosome methylation at 100 uM preincubated for 15 mins followed by addition of [3H]-SAM measured after 4 hrs by liquid scintillation counting method. An outline of the steps: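 DNMT3A/3L complex activity measured by radioactive methylation assay. Single-point screen at 100µM per compound, with sinefungin (a SAM competitor) run as the reference inhibitor.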

For experiment [2], the target named is T1, DNA (cytosine-5)-methyltransferase 3A. Description: Inhibition of N-terminal His6-tagged DNMT3A (623 to 908 residues) (unknown origin) expressed in Escherichia coli BL21 (DE3) coexpressing DNMT3L (160 to 386 C-terminal residues) (unknown origin) assessed as reduction in oligonucleosome methylation preincubated for 15 mins followed by addition of [3H]-SAM measured after 4 hrs by liquid scintillation counting method. In a few lines:
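IC50 determined from a dose-response in the same radioactive methylation assay on DNMT3A/3L. Sinefungin served as the SAM-competitive reference inhibitor.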

A further experiment concerns Kasumi 1. Description: Growth inhibition of human Kasumi-1 cells at 12.5 to 200 uM measured after 48 hrs by AlamarBlue assay. The class given is functional, cell-based. An outline of the steps:
(§1)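 AML cells were exposed to 12.5, 25, 50, 100 and 200µM for 48 hours before viability read-out: Kasumi-1, MV4-11 and THP-1.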

The subject of a further experiment is KG-1. Description: Growth inhibition of human KG1 cells at 12.5 to 200 uM measured after 72 hrs by AlamarBlue assay. The class given is functional, cell-based. In a few lines: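 KG-1 AML cells were treated at 12.5, 25, 50, 100 and 200µM, with viability read after 72 hours of exposure.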
On the technique in general: Resazurin is reduced to fluorescent resorufin, in cell work by metabolically active cells.

The next experiment concerns MV4-11. Description: Growth inhibition of human MV4-11 cells at 12.5 to 200 uM measured after 48 hrs by AlamarBlue assay. The class given is functional, cell-based. In a few lines: as §1
In another experiment the test system is HeLa. Description: Growth inhibition of human HeLa cells at 12.5 to 200 uM measured after 4 days by AlamarBlue assay. The class given is functional, cell-based.
Another experiment has as its system THP-1. Description: Growth inhibition of human THP1 cells at 12.5 to 200 uM measured after 48 hrs by AlamarBlue assay. The class given is functional, cell-based. In a few lines: as §1

pIC50: −log10 of the molar value. Activity calls are given as the source filed them. No cut-off for these calls is given here.

T1 sequence (Q9Y6K1 whole entry, looked up, the tested form may be a part): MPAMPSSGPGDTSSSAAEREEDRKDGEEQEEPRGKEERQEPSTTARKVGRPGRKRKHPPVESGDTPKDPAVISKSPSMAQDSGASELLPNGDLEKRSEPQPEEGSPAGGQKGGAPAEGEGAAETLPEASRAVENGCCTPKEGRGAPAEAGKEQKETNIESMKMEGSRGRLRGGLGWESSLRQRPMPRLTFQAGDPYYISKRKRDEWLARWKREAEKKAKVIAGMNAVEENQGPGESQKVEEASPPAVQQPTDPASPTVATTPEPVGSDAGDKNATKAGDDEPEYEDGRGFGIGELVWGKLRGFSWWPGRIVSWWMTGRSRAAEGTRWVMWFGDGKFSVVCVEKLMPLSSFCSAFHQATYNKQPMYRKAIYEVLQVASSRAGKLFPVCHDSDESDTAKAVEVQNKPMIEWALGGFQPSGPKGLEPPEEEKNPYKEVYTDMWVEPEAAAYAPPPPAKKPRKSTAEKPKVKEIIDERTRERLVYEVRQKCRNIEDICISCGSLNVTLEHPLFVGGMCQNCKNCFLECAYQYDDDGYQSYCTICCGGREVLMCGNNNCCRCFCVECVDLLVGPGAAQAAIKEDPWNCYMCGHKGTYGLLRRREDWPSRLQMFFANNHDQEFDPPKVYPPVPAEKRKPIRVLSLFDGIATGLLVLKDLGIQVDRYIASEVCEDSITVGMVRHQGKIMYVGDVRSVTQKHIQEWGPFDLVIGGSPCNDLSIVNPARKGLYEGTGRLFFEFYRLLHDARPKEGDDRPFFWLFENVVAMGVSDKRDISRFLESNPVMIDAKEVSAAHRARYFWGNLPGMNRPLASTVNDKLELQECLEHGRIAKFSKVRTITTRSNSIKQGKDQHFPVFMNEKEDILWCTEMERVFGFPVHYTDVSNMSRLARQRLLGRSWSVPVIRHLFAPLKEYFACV

Turning to `Cc1cc(Br)ccc1NC(=O)c1ccc2c(c1)C(=O)N(CC(C)C)C2=O`, in experiment [1], the inhibition – broadly, the change of the read-out against control, counted positive when it falls – is 8%.

For the compound `CC(C)(C)N1C(=O)c2ccc(C(=O)Nc3ccc(C(=O)O)cc3)cc2C1=O`, in experiment [1], the inhibition came to 11%.

Consider `CCOc1ccccc1N1C(=O)c2ccc(C(=O)Nc3ccc(Br)cc3C(=O)O)cc2C1=O`, for which the inhibition in experiment [1] worked out at 56%.

On to `O=C(Nc1ccccc1Cl)c1ccc2c(c1)C(=O)N(Cc1ccco1)C2=O`, for which the inhibition in experiment [1] stood at 13%.

As for `Cc1cc(O)ccc1NC(=O)c1ccc2c(c1)C(=O)N(Cc1cccnc1)C2=O`, the inhibition in experiment [1] came to 11%.

For `COc1ccccc1N1C(=O)c2ccc(C(=O)Nc3ccccc3O)cc2C1=O`, the inhibition in experiment [1] was 1%.

`O=C(O)c1ccc(NC(=O)c2ccc3c(c2)C(=O)N(Cc2ccco2)C3=O)cc1`: the inhibition in experiment [1] stood at 92%. Besides, the pIC50 (in general, −log10 of the IC50, conventionally taken in molar units) in experiment [2] is 4.19.

Consider `CC(c1ccccc1)N1C(=O)c2ccc(C(=O)Nc3ccc(Br)cc3C(=O)O)cc2C1=O` (configuration not stated), for which the “growth inhibition (GI)” value in the experiment on Kasumi 1, in the experiment with KG-1, in the experiment on MV4-11, in the experiment on HeLa and in the experiment with THP-1 was “Active” in each case. The inhibition entry in experiment [1] was “Active”. In addition, the pIC50 in experiment [2] was 4.33.

For `O=C(Nc1ccc(Br)cc1C(=O)O)c1ccc2c(c1)C(=O)N(c1cc(Cl)ccc1C(=O)O)C2=O`, the “growth inhibition (GI)” value in the experiment with Kasumi 1, in the experiment on KG-1, in the experiment on MV4-11, with HeLa and in the experiment on THP-1 was “Active” each time. In experiment [1], the inhibition amounted to 67%. Besides, in experiment [2], the pIC50 was 4.39.

For `COCCN1C(=O)c2ccc(C(=O)Nc3ccc(Br)cc3C(=O)O)cc2C1=O`, the inhibition in experiment [1] was -8%.

As to `Cc1ccc(O)c(NC(=O)c2ccc3c(c2)C(=O)N(Cc2cccnc2)C3=O)c1`, the inhibition in experiment [1] was determined as 6%.

Take `CCOc1ccc(NC(=O)c2ccc3c(c2)C(=O)N(c2ccccc2)C3=O)cc1`: the inhibition in experiment [1] amounted to 19%.

Regarding `COc1ccccc1NC(=O)c1ccc2c(c1)C(=O)N(Cc1ccco1)C2=O`, the inhibition in experiment [1] is 3%.

As to `COc1ccc(N2C(=O)c3ccc(C(=O)Nc4ccccc4OC)cc3C2=O)cc1`, the inhibition in experiment [1] was found to be 4%.
